Screening data as filed in PubChem.
The list is not random: actives were taken first. Their share in the collection is about 2.4%.
Efa HMGR inh: inhibitors of class II HMG-CoA reductase from Enterococcus faecalis. purified E. faecalis HMGR, NADPH absorbance 340 nm kinetic. inhibition, % at 10 µM. actives 0.41% (n = 190,000);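 active = inhibition above a set limit, the median over all tested compounds plus 3 SD, cut at about 9.5% in these data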;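 note: enzyme runs in reverse so mevalonate oxidation gives rising NADPH absorbance; 0% = complete reaction with DMSO and 100% = background rate lacking mevalonate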
EP2 modulator: EP2 receptor (human) modulation | P43116 | EP2-expressing cells, cAMP HTRF FRET, PGE2 co-stimulation | induction, % at 25 µM | actives 0.83% (n = 260,000) | AID 940;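 active = compounds whose cAMP rise, as percent of the full-agonist control response, exceeds 60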;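 note: rat C6 glioma line stably carrying human EP2 under a CMV promoter; the protocol text gives 20 µM as final concentration; 100% = response of wells given 1 µM PGE2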
Target sequence (P43116 whole entry, looked up): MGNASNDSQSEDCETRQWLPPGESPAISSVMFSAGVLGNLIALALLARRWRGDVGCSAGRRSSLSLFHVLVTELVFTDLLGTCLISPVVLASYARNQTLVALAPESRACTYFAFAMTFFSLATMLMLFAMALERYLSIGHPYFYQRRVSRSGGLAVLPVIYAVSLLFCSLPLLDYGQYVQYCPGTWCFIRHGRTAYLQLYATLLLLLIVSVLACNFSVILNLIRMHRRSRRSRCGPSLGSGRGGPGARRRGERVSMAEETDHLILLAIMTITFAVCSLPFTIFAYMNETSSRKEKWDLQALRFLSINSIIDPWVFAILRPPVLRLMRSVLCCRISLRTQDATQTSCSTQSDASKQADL
MT stabilize HCS: microtubule stabilizers in HeLa cells; AID 2205; HeLa tubulin immunostaining HCS, 24 h; share of cells brighter than vehicle mean+2SD; actives 0.83% (n = 200,000); % tubulin-high responders, % at 10 µM;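 active = plate Z-score above 3 for both tubulin-high and condensed-nucleus cell shares, with cell loss under 80%, at 10 µM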;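 note: anti alpha tubulin signal scored within the nucleus-defined area of each cell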
Tb hexokinase: T. brucei hexokinase 1 inhibition | inhibition, % at 10 µM | recombinant TbHK1, G6PDH-coupled NADH A340 | actives 0.11% (n = 220,000);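 active = inhibition of 50% or more in the single-dose primary screen; inactive = inhibition below 50%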
EP2 antag: blocks the human prostaglandin E2 receptor EP2 | C6 glioma cells expressing human EP2, cAMP TR-FRET; cells stimulated with saturating PGE2 | P43116 | inhibition, % at 25 µM | actives 0.52% (n = 260,000);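 active = percent inhibition above 40 after rounding to a whole number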;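 note: rat C6 glioma host cells with rolipram phosphodiesterase inhibitor present; the protocol text gives 20 µM as final concentration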
bCat nuc transl: alters nuclear translocation of beta-catenin in HeLa cells. actives 0.3% (n = 190,000). nuclear translocation activity, % at 5 µM. immunofluorescence imaging;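 active = nuclear translocation activity above 50% at 5 µM, with a well cell count of 50 or more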;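 note: per-cell ratio of nuclear to cytoplasmic median beta-catenin stain intensity; plate controls were DMSO negative control for no effect and GSK-3 inhibitor IX positive control for full effect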
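assay system = human HeLa cells, endogenous beta-catenin | times = compound treatment 24 h, 37°C, 5% CO2 | detection = Anti-beta-catenin immunofluorescence on PFA-fixed, Triton-permeabilized cells, DAPI nuclei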
* marks the source's active call; other numbers are inactive results; nt = no result shown.

SMILES | Efa HMGR inh | EP2 modulator | MT stabilize HCS | Tb hexokinase | EP2 antag | bCat nuc transl
Cc1nc2ccccc2n1CC(O)COc1ccccc1Cl (stereo not given) | 11* | -81 | 2 | 2 | 6 | 3
CCOC(=O)CCC(NC(=O)CC(=O)NC(CCC(=O)OCC)C(=O)OCC)C(=O)OCC (stereo not given) | 10* | 25 | 1 | 1 | 11 | 1
Cc1cccc(C)c1NC(=O)Cn1nnnc1N | 13* | 4 | 4 | 3 | 2 | 0
COC(=O)c1ccccc1OCCOCCOc1cccc2cccnc12 | 3 | -9 | 2 | -7 | 4 | 2
COc1ccc2cc(C)c3nnc(SCC(=O)Nc4cccc(C)c4C)n3c2c1 | nt | -22 | nt | nt | 19 | nt
CC(C)(C)c1cc(NCc2ccccn2)n2ncc(-c3ccccc3)c2n1 | nt | 62* | nt | -18 | 5 | 0
C[n+]1c2ccccc2c(-n2c3ccccc3c3ccccc32)c2ccccc21 | nt | -122 | nt | nt | 17 | nt
CC1CCCCC1NC(=O)COn1nnc2ccc(Cl)cc21 (stereo not given) | 0 | -6 | 2 | -7 | 17 | nt
O=C1c2ccccc2C(=O)C1(O)N1CCN(C2(O)C(=O)c3ccccc3C2=O)CC1 | nt | -82 | nt | nt | 28 | nt
CCOC(=O)C1CCCN(Cc2c(Cl)cccc2Cl)C1 (stereo not given) | -4 | 61* | 2 | -1 | 1 | -3
Cc1ccc(-n2nnnc2C(Cl)(Cl)c2nnnn2-c2ccc(C)cc2)cc1 | -2 | -5 | 4 | -3 | 91* | 3
Cc1ccc(S(=O)(=O)NNC(=O)CCCCC(=O)NNS(=O)(=O)c2ccc(C)cc2)cc1 | 13* | 26 | 4 | 7 | 4 | -4
Cc1ccc2c(CC(=O)NCc3ccco3)coc2c1C | -2 | 8 | 41* | 7 | 9 | 114*
O=[N+]([O-])c1cc(C(F)(F)F)ccc1NC1CCN(Cc2ccccc2)CC1 | nt | 61* | nt | -11 | 8 | -1
Clc1ccc(CN2CCCN(Cc3ccc(Cl)cc3)C2c2cc3ccccc3c3ccccc23)cc1 | nt | 12 | nt | nt | 51* | nt
CCOC(=O)C(CCCOc1cccc(OC)c1)C(=O)OCC | -3 | 13 | 1 | -3 | 5 | -3
CCc1ccc2[nH]c(=O)c(CN(Cc3ccco3)C(=S)Nc3ccc(F)cc3)cc2c1 | nt | 1 | nt | nt | 33 | nt
O=C(COc1ccccc1)Nc1ccc(Cl)cn1 | -3 | -20 | 5 | 16 | 8 | 2
COc1ccc(OC)c(NC(=O)c2sc3nc4cc5c(cc4cc3c2N)CCC5)c1 | nt | 14 | nt | nt | 8 | nt
S=c1[nH]nc(C2CC2)n1Cc1ccccc1 | -12 | 22 | 3 | 9 | 3 | -2
CC(=O)Nc1ccc(C(O)CN2CCC(O)(c3ccc4c(c3)OCO4)CC2)cc1 (stereo not given) | nt | -30 | nt | nt | 7 | nt
COc1cccc(/C=N\n2c(C)nnc2C)c1OC | 1 | -2 | 4 | -7 | 2 | -2
COc1ccccc1NC(=O)Cn1nc(-c2ccncc2)nc1SCC(=O)NC1CCCC1 | 0 | 29 | 11* | 2 | 11 | -1
N#CC1=C(N)Oc2cc3ccccc3cc2C1c1cccs1 (stereo not given) | 7 | 36 | 9 | 0 | 13 | -1
COc1ccc(CC(=O)Nc2nnc(CCc3ccccc3)s2)cc1OC | nt | -6 | nt | nt | 13 | nt
SMILES | Efa HMGR inh | EP2 modulator | MT stabilize HCS | Tb hexokinase | EP2 antag | bCat nuc transl
Cc1nc2ccccn2c1C(=O)N=Nc1c(O)n(CCC(C)C)c2ccccc12 | -4 | -16 | 3 | -14 | 51* | 2
CCCn1c(=O)c(C(=O)NCCCCl)c(O)c2ccccc21 | nt | 70* | nt | nt | 19 | nt
CCc1[nH]c2ccc(C(=O)NCC(C)n3nc(C)nc3C)cc2c1C (stereo not given) | nt | -44 | nt | nt | 7 | nt
CCOCCCNC(=O)/C(C#N)=C/c1cc(OC)c(O)c([N+](=O)[O-])c1 | -4 | -16 | 24* | -12 | 12 | 1
Cc1oc2c(c1C(=O)Nc1cccc3ccccc13)CCCC2 | -1 | 25 | 1 | 6 | 13 | nt
COc1cccc2cc(C(C)=O)oc12 | -4 | 4 | 1 | -12 | 6 | -1
O=C(N/N=C/c1cccs1)C1CC(=O)N(c2ccccc2)C1 (stereo not given) | -1 | 3 | 1 | -13 | 8 | 8
O=C(NC(NC(=S)Nc1ccccc1C(=O)O)C(Cl)(Cl)Cl)c1ccccc1 (stereo not given) | 17* | -21 | 3 | -3 | 2 | -2
COCCCn1c(=N)c(C(=O)NCc2ccccc2)cc2c(=O)n3cc(C)ccc3nc21 | nt | -6 | nt | nt | 9 | nt
C=CCn1c(N2CCC(C(=O)NCCOC=C)CC2)nc2ccccc21 | nt | -56 | nt | nt | nt | nt
O=C(NCc1ccncc1)C(=O)NCc1cccnc1 | nt | -6 | nt | nt | 11 | nt
Cc1ccc(-n2sc3ccccc3c2=O)cc1S(=O)(=O)N1CCCCC1 | 0 | -14 | 2 | 93* | 7 | 0
O=C(CN1C(=O)[C@H]2CCCN2C(=O)c2ccccc21)NCc1ccco1 | nt | -12 | nt | nt | 11 | nt
O=C(/C=C/c1cn(-c2ccccc2)nc1-c1cccnc1)c1ccco1 | -6 | -5 | 12* | -25 | 5 | 8
Cc1ccc(-n2nnc3c(=O)n(CC(=O)NCc4ccco4)cnc32)cc1 | -2 | -7 | 3 | 1 | 9 | nt
Cc1cc(C)c2cc(CN(Cc3ccco3)Cc3nnnn3C3CCCCC3)c(=O)[nH]c2c1 | nt | 69* | nt | nt | 8 | nt
COc1cc2c(cc1OC)CN(C(=O)c1ccc3nc[nH]c3c1)CC2 | 0 | 30 | 18* | -3 | 3 | 82*
O=C(Nc1ccc(N2CCCCC2)c(Cl)c1)c1ccc2c(c1)OCCO2 | -4 | -111 | 1 | -1 | 7 | 7
O=C(O)/C(=C/c1ccco1)c1ccccc1 | -5 | 13 | 3 | 3 | -2 | -2
CC1CN(C(=O)c2cccc(S(=O)(=O)Nc3ccc(Cl)cc3)c2)CC(C)O1 (stereo not given) | 24* | 4 | 5 | 2 | 5 | 1
COc1ccc(/C=C2\C(=O)N(Cc3ccc(F)cc3)CC(=O)N2Cc2ccccc2)cc1 | -3 | 55 | 2 | -13 | 8 | 0
COc1ccc2nc(NC(=O)CSc3nnc4c(n3)[nH]c3ccccc34)sc2c1 | nt | -76 | nt | nt | 11 | nt
CCN(CC)P(=O)(Nc1ccc(C)cc1Br)c1ccc(N(C)C)cc1NC(=O)c1ccco1 (stereo not given) | -1 | 65* | 4 | -8 | 15 | 0
COc1ccc2cc(C)c3nnc(SCC(=O)N4CCCC(C)C4)n3c2c1 (stereo not given) | nt | -24 | nt | nt | 10 | nt
CCc1nc(NCCC(C)C)c(C#N)c2c1CCCC2 | -4 | 43 | 2 | 0 | 12 | nt
SMILES | Efa HMGR inh | EP2 modulator | MT stabilize HCS | Tb hexokinase | EP2 antag | bCat nuc transl
O=C(c1ccc(Br)cc1)c1cc([N+](=O)[O-])ccc1N1CCOCC1 | -3 | 3 | 16* | -8 | 6 | 7
CC(C)c1ccc(NC(=O)COc2ccccn2)cc1 | -3 | -17 | 4 | 11 | 95* | 0
Cc1ccc(NC(=O)C(=O)NNC(=O)c2cccs2)cc1 | 10* | 2 | 1 | -20 | 16 | 0
COc1ccc(NC(=S)N(CCc2nc3ccccc3[nH]2)C2CCCCC2)cc1 | nt | -47 | nt | nt | 10 | nt
CC1=CC(=O)c2ccccc2C1=O | 0 | -40 | 3 | 2 | 46* | 4
Cc1ccc2cccc(Oc3ccc([N+](=O)[O-])cc3[N+](=O)[O-])c2n1 | -3 | 3 | 16* | -4 | 6 | nt
O=C1N/C(=N\N=C\c2cccs2)SC1Cc1ccc(Cl)cc1Cl (stereo not given) | -2 | 9 | 12 | -31 | 15 | 5
